Experimental data published in PubChem BioAssay.
Active and inactive are the calls of the source.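 Rule for the calls, unless noted: active = viability loss from added drug above about 55%, and viability with drug at most 40%, in both replicates (limit read from the data, passing the limit was not always enough); inconclusive = both conditions met in only one replicate; inactive = neither replicate meets both conditions.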

Tests used:
[1] = HUVEC growth inhibition – cell-based, human, primary screen (AID 575;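 active = viability at or below 30% in both replicate assays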;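 note: 100% = median of untreated cell wells with 0.1% DMSO on each plate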); settings: HUVEC proliferation, CellTiter-Glo luminescence, 72 h; at 10 µM; stronger effect = lower value
In short: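 Test system: primary human umbilical vein endothelial cells. Quantity: 1250 cells/well. Compound: single 10 µM dose, 0.1% DMSO, from 5x medium stock. Timing: 72 h treatment at 37 °C. Detection: ATP-based CellTiter-Glo luminescent read. Benchmarks: vehicle and MePR control wells. Format: 384-well plates coated with collagen.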

[2] = growth inhibitors of H69AR lung tumor, primary screen, human, duplicate replicates (AID 580;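 active = viability at or under a set limit in both replicates, limit being median viability minus 3 SD, cut at about 48% in these data, passing the limit was not always enough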;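 note: 100% = mean luminescence of untreated wells and 0% = no signal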); settings: H69AR lung tumor cells viability, ATP luminescence, 72 h; at 10 µM; stronger effect = lower value
[3] = reversal of MRP1-mediated doxorubicin resistance, pilot screen, H69AR cells, doxorubicin co-treatment (AID 601); settings: CellTiter-Glo, 72 h, at 10 µM; for differential viability (reversal): stronger effect = higher value
[4] = 384-well plate pilot, post-Golgi transport modulator project, inhibition of yeast transport mutant growth (AID 636; in the data active = inhibition above about 31%); settings: absorbance 615 nm, about 18 h, stronger effect = higher value
[5] = growth suppression of yeast trafficking mutant, preliminary HTS, modulators of trafficking downstream of Golgi apparatus project, 1536-format plate, OD 615 nm (AID 637; in the data active = inhibition above about 30%); settings: yeast transport mutant growth, absorbance 615 nm, 18 h; stronger effect = higher value
[6] = H69AR cells + 2 uM doxorubicin, measured here: viability with 2 uM doxorubicin, stronger effect = lower value
[7] = H69AR cells, compound alone cytotoxicity

SMILES | viability [1] | viability [2] | differential viability (reversal) ([3]; H69AR cells + 2 uM doxorubicin) | viability [3, 6] | viability [3, 7] | inhibition [4] | inhibition [5]
CCC(=O)n1nc(-c2ccco2)nc1N | 113% (inactive) | 110% (inactive) | 11.3% (inactive) | 98.2% | 110% | 0.53% (inactive) | 5.4% (inactive)
O=C(c1ccco1)N1CCN(C(=O)c2ccc(Cn3cc(Br)cn3)o2)CC1 | 91% (inactive) | 79.7% (inactive) | -12.7% (inactive) | 92.4% | 79.7% | -2.11% (inactive) | 2.86% (inactive)
Cc1onc(-c2c(Cl)cccc2Cl)c1C(=O)NCCCN1CCOCC1 | 108% (inactive) | 100% (inactive) | -1.13% (inactive) | 101% | 100% | -2.5% (inactive) | -2.22% (inactive)
CN(c1cccc(NS(=O)(=O)c2cccs2)c1)S(C)(=O)=O | 95.5% (inactive) | 86.8% (inactive) | 2.12% (inactive) | 84.7% | 86.8% | -0.13% (inactive) | 18.1% (inactive)
CN(C(=O)c1c(Cl)nc2sccn12)C1CCCCC1 | 106% (inactive) | 93.9% (inactive) | 16.4% (inactive) | 77.5% | 93.9% | -5.53% (inactive) | -5.4% (inactive)
O=C(O)C1C2CCC(O2)C1C(=O)Nc1cccc(F)c1 (configuration not stated) | 80.9% (inactive) | 90.8% (inactive) | 10.3% (inactive) | 80.5% | 90.8% | -4.74% (inactive) | 3.02% (inactive)
COc1ccc(OC(C)C(=O)N2CCN(c3ccccn3)CC2)cc1 (configuration not stated) | 106% (inactive) | 94.4% (inactive) | 5.04% (inactive) | 89.3% | 94.4% | -3.95% (inactive) | -0.32% (inactive)
O=C(NC1CCCCC1)C(c1ccc(Cl)cc1)N(C(=O)c1cnccn1)c1ccc2c(c1)OCO2 (configuration not stated) | 80.4% (inactive) | 80.2% (inactive) | 4.39% (inactive) | 75.8% | 80.2% | -5.47% (inactive) | -5.71% (inactive)
CCc1nccn1S(=O)(=O)c1ccc2ccc(C)cc2c1 | 105% (inactive) | 91.3% (inactive) | -2.18% (inactive) | 93.5% | 91.3% | 2.24% (inactive) | -3.49% (inactive)
Cc1ccc(C)c(SCC(=O)Nc2nnc(-c3ccccc3)o2)c1 | 48.4% (inactive) | 74.9% (inactive) | -0.675% (inactive) | 75.6% | 74.9% | -3.64% (inactive) | -1.27% (inactive)
S=c1nc(C2CC2)[nH]c2ccccc12 | 78.3% (inactive) | 94% (inactive) | 5.99% (inactive) | 88% | 94% | -0.92% (inactive) | 0.63% (inactive)
COc1ccc(C(=O)Cn2nnc(-c3cccs3)n2)cc1 | 102% (inactive) | 90.9% (inactive) | 4.98% (inactive) | 85.9% | 90.9% | -6.67% (inactive) | -3.65% (inactive)
COc1ccc(C(=O)COC(=O)CCn2nnc(-c3cccs3)n2)cc1 | 110% (inactive) | 102% (inactive) | 9.01% (inactive) | 93.4% | 102% | -0.27% (inactive) | -6.35% (inactive)
c1ccc(-c2nc3nonc3c3nc4ccccc4n23)cc1 | 93.8% (inactive) | 88.8% (inactive) | -1.96% (inactive) | 90.8% | 88.8% | -6.27% (inactive) | 1.9% (inactive)
O=C1CC(Sc2nnc(-c3ccccc3)o2)C(=O)N1c1ccccc1 (configuration not stated) | 96.3% (inactive) | 2.27% (active) | -6.77% (inactive) | 9.04% | 2.27% | -6.13% (inactive) | -1.11% (inactive)
O=C(NCc1nc2ccccc2[nH]1)c1ccco1 | 106% (inactive) | 90.7% (inactive) | 7.09% (inactive) | 83.7% | 90.7% | -4.13% (inactive) | -1.9% (inactive)
COC(=O)CN1C(=O)C2(C(C#N)=C(N)Oc3c2c(C)nn3-c2ccccc2)c2ccccc21 (configuration not stated) | 69.8% (inactive) | 67.8% (inactive) | -5.54% (inactive) | 73.3% | 67.8% | -6.32% (inactive) | -1.43% (inactive)
CN(C)S(=O)(=O)Nc1ccccc1C(N)=O | 90.8% (inactive) | 98.4% (inactive) | 13.8% (inactive) | 84.6% | 98.4% | -6% (inactive) | 0.63% (inactive)
CCOC(=O)c1c(COC(=O)c2ccco2)nc2ccccc2[n+]1[O-] | 90.3% (inactive) | 87.2% (inactive) | 2.55% (inactive) | 84.6% | 87.2% | -5.73% (inactive) | 3.97% (inactive)
COc1ccc(OC)c(NC(=O)Cc2coc3ccc(C)cc23)c1 | 76.7% (inactive) | 82.1% (inactive) | 3.86% (inactive) | 78.3% | 82.1% | -6.05% (inactive) | 0.48% (inactive)
Cc1ccc(S(=O)(=O)NCCc2ccncc2)cc1 | 95.4% (inactive) | 110% (inactive) | 10.4% (inactive) | 100% | 110% | -2.47% (inactive) | -0.16% (inactive)
